Data taken from ChEMBL document CHEMBL1143591, “Synthesis and biological evaluation of 11-substituted 6-aminobenzo[c]phenanthridine derivatives, a new class of antitumor agents” (2005).

How the values were obtained:
Format in all cases: functional
Settings in all cases: Homo sapiens
CCRF-CEM = assay: Concentration required to inhibit 50% cell growth of CCRF-CEM Leukemia cell line
Procedure, shortened: (§1)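 Tested in the NCI in vitro Human Tumor Cell Line Screen. The GI50 is the concentration that causes 50% inhibition of net cell growth and is reported as the log of the molar concentration. If that level is not reached or is exceeded, the value is given as greater or less than the highest or lowest drug concentration.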

K562 = assay: Concentration required to inhibit 50% cell growth of K-562 Leukemia cell line; procedure, shortened: as §1
HL-60 = assay: Concentration required to inhibit 50% cell growth of HL-60 Leukemia cell line; procedure, shortened: as §1
MOLT-4 = assay: Concentration required to inhibit 50% cell growth of MOLT-4 Leukemia cell line; procedure, shortened: as §1
RPMI-8226 = assay: Concentration required to inhibit 50% cell growth of RPMI-8226 Leukemia cell line; procedure, shortened: as §1

Row | Compound | GI50 (CCRF-CEM) [nM] | GI50 (K562) [nM] | GI50 (HL-60) [nM] | GI50 (MOLT-4) [nM] | GI50 (RPMI-8226) [nM]
1 | COc1cc(-c2cc3ccccc3c3nc(N)c4ccccc4c23)cc(OC)c1OC | 288 | 79.4 | 63.1 | 372 | 240
2 | COc1ccc([C@H]2Cc3ccccc3-c3nc(N)c4ccccc4c32)cc1OC | 1120 | 2820 | 7080 | 2950 | 2400
3 | COc1ccc(-c2cc3ccccc3c3nc(N)c4ccccc4c23)c(OC)c1OC | 372 | 339 | 380 | 437 | 288
4 | COc1ccc(-c2cc3ccccc3c3nc(N)c4ccccc4c23)cc1OC | 170 | 45.7 | 61.7 | 234 | 126
5 | COc1ccc([C@H]2Cc3ccccc3-c3nc(N)c4ccccc4c32)cc1O | 13800 | 1620 | 8130 | 14500 | 5010
6 | COc1cc([C@H]2Cc3ccccc3-c3nc(N)c4ccccc4c32)cc(OC)c1OC | 2630 | 813 | 1700 | 2630 | 1820
7 | COc1ccc([C@H]2Cc3ccccc3-c3nc(N)c4ccccc4c32)c(OC)c1OC | 20900 | 4270 | 6760 | 3470 | 4270
8 | Nc1nc2c3ccccc3cc(-c3ccco3)c2c2ccccc12 | 9770 | 4070 | 437 | 1200 | 4570
9 | Nc1nc2c3ccccc3cc(-c3ccc4c(c3)OCO4)c2c2ccccc12 | 4070 | 794 | 4470 | 3310 | 2820
10 | Nc1nc2c(c3ccccc13)[C@@H](c1ccc3c(c1)OCO3)Cc1ccccc1-2 | 3550 | 3090 | 5500 | 4790 | 3310
11 | Nc1nc2c(c3ccccc13)[C@@H](c1ccco1)Cc1ccccc1-2 | 3310 | 3090 | 4170 | 3720 | 2820
12 | COc1cc([C@H]2Cc3ccccc3-c3nc(N)c4ccccc4c32)cc(OC)c1O | 871 | 282 | 288 | 631 | 427
13 | COc1ccc(OC)c([C@H]2Cc3ccccc3-c3nc(N)c4ccccc4c32)c1 | 17800 | 7590 | 13800 | 15500 | 4680
14 | COc1ccc(-c2cc3ccccc3c3nc(N)c4ccccc4c23)c(OC)c1 | 309 | 219 | 309 | 933 | 363
